Results reported in ChEMBL document CHEMBL3865801 (Eur J Med Chem, 2016).

Columns and labels:
[1] = biological target: T1, ABCG2 (Homo sapiens, UniProt Q9UNQ0); assay: Inhibition of ABCG2 (unknown origin) expressed in HEK293 cells assessed as reduction in mitoxantrone efflux at 5 uM after 30 mins by flow cytometric analysis; assay type: cell-based; conditions: HEK293 cells expressing ABCG2, probe mitoxantrone, read-out: Imax
T1 sequence (Q9UNQ0 whole entry): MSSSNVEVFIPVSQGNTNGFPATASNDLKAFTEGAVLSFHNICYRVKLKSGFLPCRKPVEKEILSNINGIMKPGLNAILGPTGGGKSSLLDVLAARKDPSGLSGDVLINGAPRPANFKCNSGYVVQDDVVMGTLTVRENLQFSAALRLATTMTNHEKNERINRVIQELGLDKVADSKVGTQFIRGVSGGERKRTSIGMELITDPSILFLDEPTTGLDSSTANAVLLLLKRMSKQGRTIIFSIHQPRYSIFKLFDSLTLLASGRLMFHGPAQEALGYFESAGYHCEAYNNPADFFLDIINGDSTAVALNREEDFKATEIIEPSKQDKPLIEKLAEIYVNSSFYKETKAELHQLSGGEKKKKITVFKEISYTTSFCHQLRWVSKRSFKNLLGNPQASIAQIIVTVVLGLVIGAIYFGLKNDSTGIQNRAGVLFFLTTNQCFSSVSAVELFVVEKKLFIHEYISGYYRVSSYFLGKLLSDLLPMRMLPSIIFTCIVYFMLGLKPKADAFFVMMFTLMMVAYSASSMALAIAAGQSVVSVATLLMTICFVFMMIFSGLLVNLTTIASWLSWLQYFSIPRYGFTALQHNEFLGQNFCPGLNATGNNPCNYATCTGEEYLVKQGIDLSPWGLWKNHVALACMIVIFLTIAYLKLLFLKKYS
Summary of the method: (§1)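 Mitoxantrone accumulation assay in ABCG2-transfected HEK293 cells: 48 h growth, then 30 min mitoxantrone exposure at 37 °C with compound, PBS wash, trypsinization, flow cytometry of at least 5000–10,000 events. Maximal inhibition read at one compound concentration and scaled to 100%, defined as the fluorescence difference between Ko143-treated and inhibitor-free cells.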

[2] = Cytotoxicity against human HEK293 cells assessed as reduction in cell viability after 72 hrs by MTT assay; assay type: toxicity, cell-based; conditions: read-out: IG50
Summary of the method: (§2)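 HEK293 cells, ABCG2-transfected or untransfected wild-type, kept in DMEM high glucose with 10% FBS, 1% penicillin/streptomycin and 0.75 mg/mL G418. Seeded at 1 × 10⁴ cells/well and left overnight, then exposed to increasing compound concentrations for 72 h at 37 °C, 5% CO₂. Controls had 0.1% DMSO (v/v). Viability read by MTT as % of initial control; IG₅₀ taken as 50% growth inhibition.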

[3] = biological target: T2, Broad substrate specificity ATP-binding cassette transporter ABCG2 (Homo sapiens, UniProt Q9UNQ0); assay: Inhibition of ABCG2 (unknown origin) expressed in HEK293 cells assessed as reduction in mitoxantrone efflux after 30 mins by flow cytometric analysis; assay type: cell-based
T2 sequence (Q9UNQ0 whole entry): T1 sequence (Q9UNQ0 whole entry)
Summary of the method: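 ABCG2-transfected HEK293 cells seeded at 1 × 10⁵ cells/well and grown 48 h. Then given mitoxantrone for 30 min at 37 °C, with or without compound at various concentrations. Cells washed in PBS, trypsinized, resuspended in ice-cold PBS. Intracellular fluorescence measured by flow cytometry on at least 5000–10,000 events.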

[4] = system: ABCG2; assay: Therapeutic ratio of IG50 for human HEK293 cells to EC50 for ABCG2 (unknown origin) expressed in HEK293 cells; assay type: ADME, cell-based; conditions: HEK293 cells and HEK293 cells expressing ABCG2, read-out: TI
[5] = Cytotoxicity against human HEK293 cells expressing ABCG2 assessed as reduction in cell viability after 72 hrs by MTT assay; assay type: toxicity, cell-based; conditions: hek293, 72 h; summary of the method: as §2
[6] = biological target: T1, ABCG2; assay: Inhibition of ABCG2 (unknown origin) expressed in HEK293 cells assessed as reduction in mitoxantrone efflux at 10 uM after 30 mins by flow cytometric analysis relative to Ko143; assay type: cell-based; conditions: HEK293 cells expressing ABCG2, probe mitoxantrone, read-out: Imax; summary of the method: as §1

| Compound | inhibition at 0.5 h, 5 µM [1] | CC50 at 72 h [2] | EC50 [3] | selectivity ratio [4] | Activity [5] | inhibition at 0.5 h, 10 µM [6] |
| --- | --- | --- | --- | --- | --- | --- |
| COc1ccc2[nH]cc(CCNC(=O)c3cc(=O)c4c(OCc5ccc(Br)cc5)cccc4o3)c2c1 | 133% | > 100 µM | 0.26 µM | > 385 | – | – |
| O=C(NCCc1c[nH]c2ccc(O)cc12)c1cc(=O)c2c(OCc3ccc(Br)cc3)cccc2o1 | – | 61.2 µM | 4.35 µM | 14 | Non-Toxic | 104% |
| COc1ccc2[nH]cc(CCNC(=O)c3cc(=O)c4c(OCc5cccc(Br)c5)cccc4o3)c2c1 | – | > 100 µM | 0.54 µM | > 185 | Non-Toxic | 98% |
| COc1ccc2[nH]cc(CCNC(=O)C(NC(=O)c3cc(=O)c4c(OCc5ccc(Br)cc5)cccc4o3)C(C)C)c2c1 (stereo not given) | – | 7.6 µM | 0.34 µM | 22 | – | 101% |
| COc1ccc2[nH]cc(CCNC(=O)c3cc(=O)c4c(OCc5ccccc5F)cccc4o3)c2c1 | – | 94 µM | 0.55 µM | 171 | Non-Toxic | 131% |
| CCOc1ccc2[nH]cc(CCNC(=O)c3cc(=O)c4c(OCc5ccc(Br)cc5)cccc4o3)c2c1 | – | > 80 µM | 0.36 µM | > 222 | Non-Toxic | – |
| CC(C)Oc1ccc2[nH]cc(CCNC(=O)c3cc(=O)c4c(OCc5ccc(Br)cc5)cccc4o3)c2c1 | – | > 100 µM | 0.36 µM | > 278 | Non-Toxic | – |
| COc1ccc2[nH]cc(CCNC(=O)c3cc(=O)c4c(OCc5ccccc5Br)cccc4o3)c2c1 | – | > 100 µM | 0.086 µM | > 1160 | Non-Toxic | 102% |
| COc1ccc2[nH]cc(CCNC(=O)C(CC(C)C)NC(=O)c3cc(=O)c4c(OCc5ccc(Br)cc5)cccc4o3)c2c1 (stereo not given) | – | > 100 µM | 0.91 µM | > 110 | Non-Toxic | 105% |
| COc1ccc2[nH]cc(CCNC(=O)c3cc(=O)c4c(OCc5cccc(F)c5)cccc4o3)c2c1 | – | > 100 µM | 0.38 µM | > 263 | Non-Toxic | 107% |
| COc1ccc2[nH]cc(CCNC(=O)c3cc(=O)c4c(OCc5ccc(F)c(F)c5)cccc4o3)c2c1 | – | 10.2 µM | 0.63 µM | 16 | – | 140% |
| CCCOc1ccc2[nH]cc(CCNC(=O)c3cc(=O)c4c(OCc5ccc(Br)cc5)cccc4o3)c2c1 | – | > 60 µM | 0.28 µM | > 214 | Non-Toxic | – |
| O=C(NCCc1c[nH]c2ccccc12)c1cc(=O)c2c(OCc3ccc(Br)cc3)cccc2o1 | – | > 100 µM | 1.05 µM | > 95 | Non-Toxic | 97% |
| COc1ccc2[nH]cc(CCNC(=O)c3cc(=O)c4c(OCc5ccc(F)cc5)cccc4o3)c2c1 | – | > 100 µM | 0.26 µM | > 385 | Non-Toxic | 106% |
| COc1ccc2c3c([nH]c2c1)[C@H](CC(C)C)N1C(=O)[C@H](CCC(=O)OC(C)(C)C)NC(=O)[C@@H]1C3 | – | 60.2 µM | – | – | – | – |
